# Only some compounds are listed: those with a hit (about 1.7% of all), similar ones and a draw of the others.
# STEP inh: blocks human striatal-enriched tyrosine phosphatase | recombinant STEP, OMFP fluorogenic substrate, fluorescence | inhibition, % at 20 µM | 360,000 compounds, 0.25% hits | AID 588621;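 active = inhibition at 20 µM, scaled per plate between control wells, above about 37%, limit read from the data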;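 also: 0% = DMSO with enzyme and substrate and 100% = substrate only without enzyme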
#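 Measure: Control-normalized % inhibition with plate pattern correction | Test system: STEP phosphatase, cell-free reaction | Medium: pH 6.0 Bis-Tris with DTT and Tween 20 | Technique: Fluorescence, 480/540 nm | Times: Reaction 20 min, ambient temperature | Doses: Single compound dose of 20 µM, 1% DMSO final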
# DNMT1 inh: DNMT1 (human) enzyme inhibition | inhibition (reported as % activation of signal), % at 10 µM | AID 588458 | 360,000 compounds, 0.83% hits | P26358 | DNMT1 molecular beacon, Hinp1I cleavage, fluorescence; in the data active = inhibition above about 50%
# SUMO1-SIM PPI: SUMO1-SIM interaction modulation | inhibition, % at 20 µM | P63165 | 360,000 compounds, 0.33% hits | SUMO1 binding to a labelled peptide, TR-FRET, 1 h | AID 602429; in the data active = inhibition above about 37%
# Target sequence (P63165 whole entry, looked up): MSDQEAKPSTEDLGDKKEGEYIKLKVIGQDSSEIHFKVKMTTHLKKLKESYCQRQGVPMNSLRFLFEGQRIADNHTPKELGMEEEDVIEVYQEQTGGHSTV
# Scp-1 inhibitor: blocks human Scp-1 phosphatase activity; 340,000 compounds, 0.88% hits; inhibition, % at 20 µM; Recombinant Scp1, phosphopeptide, malachite green phosphate absorbance;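 active = inhibition above about 50% at 20 µM, limit read from the data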;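 also: plate controls were DMSO wells with enzyme for no effect and wells lacking enzyme for full effect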
# Target sequence (Q9GZU7 76-261 limits assumed): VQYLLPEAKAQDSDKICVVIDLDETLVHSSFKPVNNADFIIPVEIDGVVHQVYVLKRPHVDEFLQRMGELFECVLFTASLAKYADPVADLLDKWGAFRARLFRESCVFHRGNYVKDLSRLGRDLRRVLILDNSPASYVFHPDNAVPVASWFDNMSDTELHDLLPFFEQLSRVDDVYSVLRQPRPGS
#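 Test system: SCP-1 phosphatase catalytic domain, residues 76-261; measured by: colorimetric phosphate reagent with accelerator and stabiliser, absorbance at 630 nm; timing: enzyme reaction 45 min at room temperature, colour 5 min, stabilisation 30 min; also added: Phosphorylated 17-residue peptide substrate; compound dosing: one concentration, 20 µM, with 1.0% DMSO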
# LMPTP block: LMPTP (human) inhibition; P24666; recombinant LMPTP-A, OMFP fluorogenic substrate, fluorescence intensity; inhibition, % at 20 µM; 360,000 compounds, 0.22% hits; AID 651560;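 active = compounds that cut the enzyme signal by at least half of the control window in the single-dose screen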;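 also: plate controls were DMSO wells with enzyme plus substrate for no effect and substrate without enzyme for full effect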
# Target sequence (P24666 whole entry, looked up): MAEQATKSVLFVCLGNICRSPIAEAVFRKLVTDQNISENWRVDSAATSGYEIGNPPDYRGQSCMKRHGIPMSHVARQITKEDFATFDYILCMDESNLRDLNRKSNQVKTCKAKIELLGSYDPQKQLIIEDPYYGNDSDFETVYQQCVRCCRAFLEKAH
#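 material = LMPTP-A | quantity = 0.625 nM enzyme | reagent = OMFP substrate, 400 µM final | buffer or medium = Bis-Tris pH 6.0, DTT, detergent | detection = endpoint fluorescence intensity from OMFP dephosphorylation | dosing = single 20 µM dose | read-out basis = % inhibition relative to no-enzyme and uninhibited control wells | control set = no-enzyme and uninhibited controls | timing = 50 min at room temperature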
# DNMT1 interf DR: beacon fluorescence artifact, dose response counter-screen | shares compounds with DNMT1 inh | molecular beacon fluorescence, spectral interference counter-screen | IC50, µM | 200 tested, under 10 active; call rule not given here
# DNMT1 confirm: confirmation of human DNMT1 inhibitors. shares compounds with DNMT1 inh. DNMT1 molecular beacon HinP1I cleavage, fluorescence. inhibition, % at 10 µM. 2,300 compounds, 8% hits. AID 602385;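 active = average inhibition of at least 30% in the single-concentration confirmation test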
# Beacon interf: shows spectral interference in the DNMT1 beacon assay; AID 602387; DNMT1 molecular beacon spectral interference counterscreen, fluorescence 485/520; activation (fluorescence interference), % at 10 µM; 2,300 compounds, 1% hits; shares compounds with DNMT1 inh;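 active = activation of at least 30% at 10 µM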;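 also: DNMT1 catalytic domain with a HinP1I cleavage step and a FAM/dabcyl DNA beacon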
# * = called active by the depositor; x = no result given.
SMILES,STEP inh,DNMT1 inh,SUMO1-SIM PPI,Scp-1 inhibitor,LMPTP block,DNMT1 confirm,Beacon interf,others
O=C(O)/C=C/c1ccc([N+](=O)[O-])o1,31,75*,-1,58*,11,5,2,
O=C(N/N=C/c1coc2ccccc2c1=O)c1cn(-c2ccccc2)nc1-c1ccc(F)cc1,8,59*,6,-7,0,1,4,
Cc1ccc(/C=C2/C(=O)c3ccc(C(=O)O)cc3C2=O)o1,7,74*,5,41,3,3,-3,
COCCn1c(SCC(=O)Nc2ccc3c(c2)OCCO3)nc2ccccc2c1=O,-2,2,4,x,0,x,x,
CCN(CC)S(=O)(=O)c1cccc(NC(=O)COC(=O)/C=C/c2ccco2)c1,-2,4,-3,10,0,x,x,
O=C(Nc1nc(-c2ccco2)c(-c2ccco2)s1)c1c(F)cccc1Cl,1,70*,5,-9,5,6,22,
COc1ccc(/C=C2\C(=O)NC(=O)c3ccccc32)cc1OC,7,74*,8,0,10,-2,1,
CC1=NN2C(=N)/C(=C\c3ccc(SCc4ccccc4)o3)C(=O)N=C2S1,5,64*,5,20,3,3,2,
O=C(COc1nsnc1N1CCOCC1)Nc1ccc(Br)cc1,0,0,-1,-2,0,x,x,
O=C(Cc1ccc(F)cc1)N/N=C/c1ccccn1,2,66*,0,-4,-2,1,-1,
Cc1cc(C(=O)OCC(=O)N2CC(=O)Nc3ccccc32)no1,-4,-1,1,-8,-3,x,x,
O=C(NC1CCCC1)N[C@@H]1C=C[C@@H](CC(=O)N2CCOCC2)O[C@@H]1CO,x,x,3,x,-1,x,x,
Cc1ccccc1NC(=O)Nc1nc(C2CCC(=O)N2)cs1 (centres undefined),0,-2,-1,x,-1,x,x,
CC(=O)OCCc1c2ccccc2c(CCCN(C)C)c2ccccc12,0,51*,-46,-10,3,3,2,
C/C(=N/NC(=O)CNC(=O)COc1cccc(C)c1)c1ccc(Cl)cc1,0,16,1,-8,-1,x,x,
CCc1cc2c(=O)n3c(nc2s1)-c1[nH]c2ccc(OC)cc2c1CC3,1,76*,-2,2,2,5,5,
COc1ccc(CC(=O)OCC(=O)Nc2ccc3[nH]c(=O)[nH]c3c2)cc1,2,1,15,-4,-1,x,x,
CC1(C)Cc2c(C#N)c(NCCCO)nc(-c3ccccc3)c2CO1,-5,66*,1,-9,2,-1,4,
COc1ccc(/C=N/N(Cc2ccccc2)c2ccccc2)cc1O,8,0,-4,-7,2,x,x,
O=C(Cc1ccc(S(=O)(=O)N2CCCC2)s1)N1CCN(c2ccccc2)CC1,0,4,3,0,-1,x,x,
CC(Sc1cnccn1)C(=O)O (centres undefined),3,4,-2,-7,0,x,x,
COc1cc(/C=C2\C(=O)N(c3ccc(NC(C)=O)cc3)N=C2c2ccccc2)ccc1O,5,-4,-5,-1,2,x,x,
O=C(/C=C/c1ccc(Br)cc1)NC(=S)Nc1ccc(S(=O)(=O)Nc2nccs2)cc1,-3,86*,94*,-3,16,67*,-2,DNMT1 interf DR=>99
COc1ccc(-c2coc3c(C)c4oc(=O)c(CC(=O)O)c(C)c4cc23)cc1,1,0,19,-3,1,x,x,

# Source: PubChem
